# Experimental data as given in ChEMBL document CHEMBL5223087, “First-in-Class Cyclic Temporin L Analogue: Design, Synthesis, and Antimicrobial Assessment” (J Med Chem, 2021).
# Active and inactive are the calls of the source. The calls are words filed in the database; no cut-off is given here. Bridge positions count the residues as written; N and C are the ends. Square brackets hold non-standard residues; d marks the D form. Peptide text beside a SMILES is read from it.
# How the values were obtained:
# [1] = Membrano-lytic effect in bacterial inner membrane mimic DOPE/DOPG/CL (63:23:12) large unilamellar vesicles at 5 to 50 uM by varian cary eclipse fluorescence spectrometry analysis; assay type: cell membranes; conditions: dose 5-50 µM
# [2] = Induction of membrane leakage in DOPE/DOPG/CL (63:23:12) large unilamellar vesicles at 5 to 50 uM incubated for 10 mins; conditions: dose 5-50 µM
# In short: (§1)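 Free probe removed by Sephadex G-50 gel filtration. Peptide added at 5–50 μM. ANTS dequenching followed 10 min (excitation 385 nm, emission 512 nm). Leakage normalised to Triton X-100 maximum.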
# [3] = Membrano-lytic effect in bacterial inner membrane mimic DOPG/CL (58:42) large unilamellar vesicles at 30 uM by varian cary eclipse fluorescence spectrometry analysis; assay type: cell membranes
# [4] = Induction of DOPG/CL (58:42) large unilamellar vesicles membrane fluidity at 5 uM (reference value: -0.32)
# In short: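 LUVs of DOPG/CL 58/42 prepared by extrusion (0.1 μm), Laurdan 1 μM incorporated, hydrated in PBS pH 7.4; lipid 100 μM final. Peptide added at 5 or 30 μM; spectra recorded after 10 min at 25 °C. Fluidity expressed as GP = (I440 − I490)/(I440 + I490).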
# [5] = Induction of membrane leakage in DOPG/CL (58:42) large unilamellar vesicles at 5 to 50 uM incubated for 10 mins; conditions: dose 5-50 µM; in short: as §1
# [6] = test system: Staphylococcus aureus; experiment: Antimicrobial activity against MRSA-resistant Staphylococcus aureus ATCC 43300 assessed as reduction in colony formation at 12.5 uM incubated for 30 min by time kill assay; assay type: functional, organism-based
# [7] = test system: HaCaT; experiment: Cytotoxicity against human HaCaT cells assessed as reduction in cell viability at 3.125 to 100 uM measured after 2 to 24 hrs by MTT assay; assay type: toxicity, cell-based; conditions: dose lower 3.125 µM, time lower 2 hrs, dose upper 100 µM, time upper 24 hrs
# In short: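 HaCaT keratinocytes seeded at 4 × 10⁴/well in DMEM with 4 mM glutamine and 2% FBS, no antibiotics, overnight at 37 °C, 5% CO2. Medium replaced with peptide-containing DMEMg for 2 or 24 h. MTT 0.5 mg/mL in Hank's buffer 4 h, formazan dissolved in acidified isopropanol, A570. Viability as % of untreated cells; mean of three independent experiments ± SEM.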
# [8] = Induction of DOPG/CL (58:42) large unilamellar vesicles membrane fluidity at 5 uM (reference value: -0.32)
# [9] = test system: Serum; experiment: Proteolytic stability in human serum incubated for 0.25 to 12 hrs by RP-UHPLC analysis; assay type: ADME, cell-free; conditions: time 0.25-12 hrs
# [10] = test system: Staphylococcus aureus; experiment: Antimicrobial activity against MRSA-resistant Staphylococcus aureus ATCC 43300 assessed as reduction in colony formation at 12.5 uM incubated for 24 hrs by time kill assay; assay type: functional, organism-based
# [11] = Disaggregation property of compound in LPS at 20 uM after 1 hr by Tht fluorescence based assay; assay type: physicochemical
# In short: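 Peptide 20 μM incubated 1 h with LPS 1 mg/mL and ThT 25 μM. Aggregation read as ThT emission at 482 nm, excitation 450 nm. ThT alone and peptide alone served as controls.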
# [12] = test system: Pseudomonas aeruginosa; experiment: Antimicrobial activity against Pseudomonas aeruginosa ATCC 27853 assessed as reduction in bacterial growth incubated for 16 to 18 hrs by microdilution susceptibility test; assay type: functional; conditions: time 16-18 hrs
# In short: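 Broth microdilution in Mueller–Hinton broth. Mid-log bacteria at 1 × 10⁶ CFU/mL final, peptide twofold serial dilutions 100 to 0.78 μM final. Incubated 16–18 h at 37 °C. MIC taken as the lowest concentration giving total (100%) growth inhibition.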
# [13] = Membrano-lytic effect in bacterial inner membrane mimic DOPE/DOPG/CL (63:23:12) large unilamellar vesicles at 10 uM by varian cary eclipse fluorescence spectrometry analysis; assay type: cell membranes
smiles,measurement,setting,value
CC[C@H](C)[C@H](NC(=O)[C@H](CCCNC(=N)N)NC(=O)[C@@H]1CCC(=O)NCCCC[C@H](NC(=O)[C@H](Cc2ccccc2)NC(=O)[C@H](Cc2c[nH]c3ccccc23)NC(=O)[C@@H]2CCCN2C(=O)[C@@H](NC(=O)[C@@H](N)Cc2ccccc2)C(C)C)C(=O)N[C@@H](CCCCN)C(=O)N[C@@H](Cc2ccccc2)C(=O)N[C@H](CC(C)C)C(=O)N1)C(=O)N[C@@H](CC(C)C)C(N)=O (H-FVPWFKKF[dL]ERIL-NH2; lactam 6-10),Activity,[1],Active
same,Activity,[2],Active
same,Activity,[3],Active
same,Activity,[4],-0.23
same,Activity,[5],Active
same,Activity,[6],Active
same,Activity,[7],Toxic
same,Activity,[8],-0.23
same,Stability,[9],Stable
same,Activity,[10],Active
same,Activity,[11],Not Active
same,MIC,[12],100 µM
same,Activity,[13],Active
